Experiment [1] concerns the target Serine/threonine-protein kinase PAK 5 (Homo sapiens) (UniProt Q9P286). In words: Inhibition of PAK5 assessed as residual activity at 10 uM by Cherenkov counting relative to control in presence of 20 uM ATP.
The target of experiment [2] is Casein kinase I isoform delta (Homo sapiens, UniProt P48730). Nature of the experiment: Inhibition of CK1delta at 10 uM by Cherenkov counting in presence of 20 uM ATP.
Experiment [3] has as its target Ribosomal protein S6 kinase beta-1 (Homo sapiens) (UniProt P23443). In words: Inhibition of S6K1 assessed as residual activity at 10 uM by Cherenkov counting relative to control in presence of 20 uM ATP. The procedure, abridged: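 Single-concentration profiling at 10 μM in a 78-kinase panel. Kinase activity is expressed as a percentage of control assays run without compound.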

In experiment [4] the target is T1, Inhibitor of nuclear factor kappa-B kinase subunit beta (Homo sapiens) (UniProt O14920).
T1 sequence (whole entry): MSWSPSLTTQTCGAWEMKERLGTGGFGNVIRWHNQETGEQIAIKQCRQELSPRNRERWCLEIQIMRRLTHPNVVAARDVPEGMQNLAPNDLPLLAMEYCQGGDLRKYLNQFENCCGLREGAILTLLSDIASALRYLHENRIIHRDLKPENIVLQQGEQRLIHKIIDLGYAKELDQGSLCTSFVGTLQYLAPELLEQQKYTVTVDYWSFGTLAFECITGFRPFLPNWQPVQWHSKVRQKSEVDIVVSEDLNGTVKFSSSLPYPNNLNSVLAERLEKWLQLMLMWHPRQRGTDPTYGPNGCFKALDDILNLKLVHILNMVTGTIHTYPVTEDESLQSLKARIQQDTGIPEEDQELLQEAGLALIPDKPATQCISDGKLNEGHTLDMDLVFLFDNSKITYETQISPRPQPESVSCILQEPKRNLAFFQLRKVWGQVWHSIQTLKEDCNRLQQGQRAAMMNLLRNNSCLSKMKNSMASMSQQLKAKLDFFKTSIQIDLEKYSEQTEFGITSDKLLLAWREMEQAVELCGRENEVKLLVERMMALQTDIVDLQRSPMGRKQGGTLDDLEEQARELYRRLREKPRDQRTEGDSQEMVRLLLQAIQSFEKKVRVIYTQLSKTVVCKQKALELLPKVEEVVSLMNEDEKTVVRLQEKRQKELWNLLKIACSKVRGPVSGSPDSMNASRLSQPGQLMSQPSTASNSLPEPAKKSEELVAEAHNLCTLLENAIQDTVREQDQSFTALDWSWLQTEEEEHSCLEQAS
In words: Inhibition of IKK-beta assessed as residual activity at 10 uM by Cherenkov counting relative to control in presence of 5 uM ATP. An outline of the steps: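 Single-point profiling at 10 µM in a panel of 78 protein kinases. Kinase activity is expressed as a percentage relative to control assays without compound.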

For experiment [5], the target named is T2, Serine/threonine-protein kinase BRSK2 (Homo sapiens) (UniProt Q8IWQ3).
T2 sequence (whole entry): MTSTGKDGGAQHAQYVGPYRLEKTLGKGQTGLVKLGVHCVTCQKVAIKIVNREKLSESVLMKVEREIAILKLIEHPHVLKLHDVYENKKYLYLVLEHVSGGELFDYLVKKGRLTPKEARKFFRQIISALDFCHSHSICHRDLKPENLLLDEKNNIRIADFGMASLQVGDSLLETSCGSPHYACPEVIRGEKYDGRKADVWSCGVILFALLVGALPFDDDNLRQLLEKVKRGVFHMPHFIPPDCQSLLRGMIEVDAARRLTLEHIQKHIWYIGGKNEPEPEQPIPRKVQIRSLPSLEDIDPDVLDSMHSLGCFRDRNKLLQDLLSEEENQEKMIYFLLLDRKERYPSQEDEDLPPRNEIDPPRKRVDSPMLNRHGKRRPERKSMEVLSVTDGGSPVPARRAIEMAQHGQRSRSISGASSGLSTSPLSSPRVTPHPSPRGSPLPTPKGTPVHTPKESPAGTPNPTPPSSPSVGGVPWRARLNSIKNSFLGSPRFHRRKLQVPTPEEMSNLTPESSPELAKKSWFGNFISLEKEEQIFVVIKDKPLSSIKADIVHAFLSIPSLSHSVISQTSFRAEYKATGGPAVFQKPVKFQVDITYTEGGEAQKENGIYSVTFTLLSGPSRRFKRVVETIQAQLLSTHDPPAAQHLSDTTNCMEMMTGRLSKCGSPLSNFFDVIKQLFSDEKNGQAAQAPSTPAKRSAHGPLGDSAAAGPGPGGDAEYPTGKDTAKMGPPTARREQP
Nature of the experiment: Inhibition of BRSK2 assessed as residual activity at 0.1 uM by Cherenkov counting relative to control in presence of 50 uM ATP. An outline of the steps:
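Single-concentration screen at 0.1 µM across a panel of 76 protein kinases. Each kinase was run at an ATP concentration approximating its ATP Km. Results are % mean residual activity versus control assays without compound (n = 3 ± SD).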

Experiment [6] concerns the target T3, Serine/threonine-protein kinase TBK1 (Homo sapiens) (UniProt Q9UHD2).
T3 sequence (whole entry): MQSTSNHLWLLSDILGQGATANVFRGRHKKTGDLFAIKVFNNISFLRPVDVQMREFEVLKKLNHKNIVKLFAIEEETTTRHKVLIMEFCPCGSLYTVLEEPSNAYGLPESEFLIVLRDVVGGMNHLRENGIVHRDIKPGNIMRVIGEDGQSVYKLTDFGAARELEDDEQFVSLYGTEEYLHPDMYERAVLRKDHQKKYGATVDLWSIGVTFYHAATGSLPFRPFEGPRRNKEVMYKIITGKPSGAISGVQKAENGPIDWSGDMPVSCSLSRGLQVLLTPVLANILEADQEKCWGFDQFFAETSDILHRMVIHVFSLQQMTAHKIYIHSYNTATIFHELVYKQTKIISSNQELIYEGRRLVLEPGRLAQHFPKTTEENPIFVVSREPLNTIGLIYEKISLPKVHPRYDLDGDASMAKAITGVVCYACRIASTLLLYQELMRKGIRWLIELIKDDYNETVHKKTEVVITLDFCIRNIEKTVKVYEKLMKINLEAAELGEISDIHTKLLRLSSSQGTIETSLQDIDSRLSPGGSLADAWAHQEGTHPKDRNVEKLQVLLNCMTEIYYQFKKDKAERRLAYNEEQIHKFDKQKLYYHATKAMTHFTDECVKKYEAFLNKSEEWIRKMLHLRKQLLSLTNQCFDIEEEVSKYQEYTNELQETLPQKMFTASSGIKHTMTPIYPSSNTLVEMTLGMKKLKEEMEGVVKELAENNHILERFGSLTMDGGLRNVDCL
Nature of the experiment: Inhibition of TBK1 assessed as residual activity at 0.1 uM by Cherenkov counting relative to control in presence of 50 uM ATP. An outline of the steps:
(§1)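 Single-concentration screen at 0.1 μM in a 76-kinase panel. ATP for each kinase was set near its Km for ATP. Residual activity is given as a percentage of control assays without compound, mean of n = 3 ± SD.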

Experiment [7] addresses Protein kinase C alpha type (Homo sapiens) (UniProt P17252). In words: Inhibition of PKCalpha assessed as residual activity at 0.1 uM by Cherenkov counting relative to control in presence of 20 uM ATP. The procedure, abridged:
as §1

Our source for the Activity and inhibition values is ChEMBL document CHEMBL1155278, “3,4-Diaryl-isoxazoles and -imidazoles as potent dual inhibitors of p38alpha mitogen activated protein kinase and casein kinase 1delta” (J Med Chem, 2009).

What is called inhibition is the relative decrease from the control value, in per cent.

Sequence of Serine/threonine-protein kinase PAK 5 (Homo sapiens) (Q9P286 whole entry, looked up, canonical isoform): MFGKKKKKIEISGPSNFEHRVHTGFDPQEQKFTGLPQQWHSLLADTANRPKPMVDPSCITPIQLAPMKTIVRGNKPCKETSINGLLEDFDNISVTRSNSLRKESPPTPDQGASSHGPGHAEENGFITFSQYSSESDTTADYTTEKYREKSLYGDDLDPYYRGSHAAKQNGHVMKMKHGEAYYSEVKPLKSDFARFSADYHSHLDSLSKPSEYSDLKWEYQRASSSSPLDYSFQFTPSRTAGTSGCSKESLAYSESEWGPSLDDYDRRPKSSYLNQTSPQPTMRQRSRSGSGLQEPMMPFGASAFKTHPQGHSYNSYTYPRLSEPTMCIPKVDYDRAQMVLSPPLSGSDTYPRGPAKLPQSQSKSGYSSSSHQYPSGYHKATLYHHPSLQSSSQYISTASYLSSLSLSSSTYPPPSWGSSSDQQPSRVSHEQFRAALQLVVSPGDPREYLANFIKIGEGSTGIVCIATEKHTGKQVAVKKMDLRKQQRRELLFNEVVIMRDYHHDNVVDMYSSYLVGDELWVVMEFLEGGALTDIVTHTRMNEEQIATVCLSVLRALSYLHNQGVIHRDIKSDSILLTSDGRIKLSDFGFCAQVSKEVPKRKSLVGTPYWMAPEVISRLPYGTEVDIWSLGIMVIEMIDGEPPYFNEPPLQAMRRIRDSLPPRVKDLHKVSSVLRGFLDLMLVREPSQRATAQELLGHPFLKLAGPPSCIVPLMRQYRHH
Sequence of Ribosomal protein S6 kinase beta-1 (Homo sapiens) (P23443 whole entry, looked up): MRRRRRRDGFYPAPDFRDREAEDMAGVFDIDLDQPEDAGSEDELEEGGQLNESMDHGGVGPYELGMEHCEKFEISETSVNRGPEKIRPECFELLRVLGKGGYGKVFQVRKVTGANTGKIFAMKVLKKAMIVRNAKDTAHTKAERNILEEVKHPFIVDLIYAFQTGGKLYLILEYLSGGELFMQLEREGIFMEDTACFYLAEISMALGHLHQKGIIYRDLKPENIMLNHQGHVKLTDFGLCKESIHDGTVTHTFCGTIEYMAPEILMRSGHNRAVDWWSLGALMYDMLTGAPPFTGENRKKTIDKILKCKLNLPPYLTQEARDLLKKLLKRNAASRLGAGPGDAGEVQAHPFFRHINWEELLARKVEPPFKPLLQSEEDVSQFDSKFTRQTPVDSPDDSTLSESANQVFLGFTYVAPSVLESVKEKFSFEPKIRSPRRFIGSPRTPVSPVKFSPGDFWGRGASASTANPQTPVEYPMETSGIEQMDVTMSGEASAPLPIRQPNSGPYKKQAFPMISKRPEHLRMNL
Sequence of Casein kinase I isoform delta (P48730 whole entry, looked up, canonical isoform): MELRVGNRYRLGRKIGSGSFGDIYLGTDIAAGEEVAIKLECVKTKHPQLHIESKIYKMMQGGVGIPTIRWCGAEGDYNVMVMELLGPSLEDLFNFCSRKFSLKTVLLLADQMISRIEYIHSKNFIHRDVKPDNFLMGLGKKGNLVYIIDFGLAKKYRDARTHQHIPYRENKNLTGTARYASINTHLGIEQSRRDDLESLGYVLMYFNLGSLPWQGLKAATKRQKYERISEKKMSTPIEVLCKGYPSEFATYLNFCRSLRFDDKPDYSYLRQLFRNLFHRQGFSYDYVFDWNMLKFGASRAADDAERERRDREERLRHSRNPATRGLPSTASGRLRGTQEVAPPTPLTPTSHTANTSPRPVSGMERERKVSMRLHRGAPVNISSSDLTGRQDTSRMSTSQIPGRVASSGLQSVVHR

Regarding `CC(C)c1noc(-c2ccc(F)cc2)c1-c1ccncc1`, the Activity in experiment [1] is 94%; in experiment [3], 98%; in experiment [4] it was 103%. The inhibition in experiment [2] is 40%.

For `CC(C)c1onc(-c2ccc(F)cc2)c1-c1ccncc1`, the Activity in experiment [1] turned out to be 98%; in experiment [3], 89%; in experiment [4] it was 103%. Also, the inhibition in experiment [2] was 90%.

On to `COc1ccc(/C=C/C(=O)Nc2cc(-c3[nH]c([S+](C)[O-])nc3-c3ccc(F)cc3)ccn2)c(OC)c1` (centres undefined), for which the Activity in experiment [5] is 97%; in experiment [6] it was 106%; in experiment [7] it was 103%.

Regarding `COc1ccc(/C=C/C(=O)Nc2cc(-c3[nH]c(SC)nc3-c3ccc(F)cc3)ccn2)c(OC)c1`, the Activity in experiment [5] stood at 86%; in experiment [6], 103%; in experiment [7] it was 110%.
